Our source for the viability, differential viability (reversal) and inhibition values is PubChem BioAssay.

Test [1] can be described thus: HUVEC growth inhibition – cell-based, human, primary screen (AID 575;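 active means viability at or below 30% in both replicate assays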;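 further: 100% = median of untreated cell wells with 0.1% DMSO on each plate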). The following applies: HUVEC proliferation, CellTiter-Glo luminescence, 72 h; at 10 µM; stronger effect = lower value. An outline of the steps: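 Assay system: Primary human umbilical vein endothelial cells | Quantity: 1250 cells per well | Medium: Supplemented EBM, 2% fetal bovine serum | Detection: CellTiter-Glo luminescence measuring cellular ATP | Read-out: % viability vs DMSO wells | Plate: Collagen-coated 384-well format | Times: 72 h exposure, 37 °C, 5% CO2, 30 min RT equilibration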
In general terms: Cellular ATP, detected with luciferase, serves as a proxy for viable cell number.

Test [2] in a line: H69AR cell proliferation blockers – human, duplicate replicates, primary screen (AID 580;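 active means viability at or under a set limit in both replicates, limit being median viability minus 3 SD, cut at about 48% in these data, passing the limit was not always enough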;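 further: 100% = mean luminescence of untreated wells and 0% = no signal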). The following applies: H69AR lung tumor cells viability, ATP luminescence, 72 h; at 10 µM; stronger effect = lower value.
Test [3] in a line: MRP1 drug-resistance reversers in H69AR cells – cell-based, doxorubicin co-treatment, pilot screen (AID 601). The following applies: CellTiter-Glo, 72 h, at 10 µM; for differential viability (reversal): stronger effect = higher value.
Test [4] can be described thus: yeast transport mutant growth inhibition pilot in 384-well plates, post-Golgi transport modulator project (AID 636; in the data active means inhibition above about 31%). The following applies: absorbance 615 nm, about 18 h, stronger effect = higher value.
The nature of test [5]: growth suppression of yeast trafficking mutant, preliminary HTS, modulators of trafficking downstream of Golgi apparatus project, 1536-format plate, OD 615 nm (AID 637; in the data active means inhibition above about 30%). The following applies: yeast transport mutant growth, absorbance 615 nm, 18 h; stronger effect = higher value.
The mark [6] stands for this setting: H69AR cells + 2 uM doxorubicin, measured here: viability with 2 uM doxorubicin, stronger effect = lower value.
[7] abbreviates: H69AR cells, compound alone cytotoxicity.

Activity calls are given as the source filed them.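 How the source made its calls, unless noted: active means viability loss from added drug above about 55%, and viability with drug at most 40%, in both replicates (limit read from the data, passing the limit was not always enough); inconclusive means both conditions met in only one replicate; inactive means neither replicate meets both conditions.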

Usually viability stands for a read-out of living cells in per cent, often relative to untreated cells. Broadly, the inhibition is the relative decrease from the control value, in per cent.

For the compound `Cn1c(=O)c2c(nc(-n3ccnc3)n2C)n(C)c1=O`, the viability in test [1] is 105% (inactive); in test [2], 101% (inactive); in test [3] (setting [6]), 92.7%; in test [3] (setting [7]), 101%. For the same compound, in test [3] (H69AR cells + 2 uM doxorubicin), the differential viability (reversal) is 8.81% (inactive). Also, the inhibition in test [4] is -4.13% (inactive); in test [5] it was 1.59% (inactive).
For the compound `O=S(=O)(c1ccc2c(c1)OCCO2)N(Cc1ccc(F)cc1)Cc1nnc(-c2cccs2)o1`, the viability in test [1] was 81% (inactive); in test [2], 92.1% (inactive); in test [3] (setting [6]), 83.4%; in test [3] (setting [7]), 92.1%. The differential viability (reversal) in test [3] (H69AR cells + 2 uM doxorubicin) is 8.63% (inactive). Besides, the inhibition was -3.38% (inactive) in test [4] and 0.79% (inactive) in test [5].
Regarding `CC(C)(C)C1CCc2c(sc3c2C(=O)NC(c2ccco2)N3)C1` (stereo not given), the viability in test [1] is 72.5% (inactive); in test [2] it was 88.5% (inactive); in test [3] (setting [6]), 98.9%; in test [3] (setting [7]), 88.5%. For the same compound, the differential viability (reversal) in test [3] (H69AR cells + 2 uM doxorubicin) is -10.4% (inactive). Moreover, the inhibition in test [4] is 1.97% (inactive); in test [5], -0.16% (inactive).
As for `O=C1CNCc2[nH]c3ccccc3c2N1c1ccccc1`, the viability in test [1] is 94.2% (inactive); in test [2], 94.8% (inactive); in test [3] (setting [6]), 96%; in test [3] (setting [7]), 94.8%. Besides, in test [3] (H69AR cells + 2 uM doxorubicin), the differential viability (reversal) was -1.22% (inactive). The inhibition in test [4] is -3.95% (inactive); in test [5] it was 1.27% (inactive).
In the case of `COc1ccc(-c2noc(CCC(=O)Nc3nc4ccccc4s3)n2)cc1`, the viability in test [1] was 88.2% (inactive); in test [2], 88.1% (inactive); in test [3] (setting [6]), 91.1%; in test [3] (setting [7]), 88.1%. The differential viability (reversal) in test [3] (H69AR cells + 2 uM doxorubicin) is -3.04% (inactive). Further, the inhibition in test [4] is 2.21% (inactive); in test [5], 7.46% (inactive).
`COC(=O)c1c(NC(=O)C2CC=CCC2C(=O)O)sc(C(N)=O)c1C` (stereo not given): the viability is 75.4% (inactive) in test [1], 98.2% (inactive) in test [2], 94% in test [3] (setting [6]) and 98.2% in test [3] (setting [7]). The differential viability (reversal) in test [3] (H69AR cells + 2 uM doxorubicin) is 4.23% (inactive). In addition, the inhibition is -7.76% (inactive) in test [4] and -6.03% (inactive) in test [5].
On to `c1ccc(OCc2nc3ccccc3[nH]2)cc1`, for which the viability in test [1] is 85.4% (inactive); in test [2] it was 92.2% (inactive); in test [3] (setting [6]) it was 90.6%; in test [3] (setting [7]), 92.2%. The differential viability (reversal) in test [3] (H69AR cells + 2 uM doxorubicin) is 1.59% (inactive). Moreover, the values for the inhibition in test [4] and in test [5] were -3.6% (inactive) and -4.13% (inactive), respectively.
Consider `COc1ccccc1-c1nc(C(F)(F)F)c(OC)o1`, for which the viability in test [1] was 104% (inactive); in test [2], 91.9% (inactive); in test [3] (setting [6]), 81.6%; in test [3] (setting [7]) it was 91.9%. Besides, the differential viability (reversal) in test [3] (H69AR cells + 2 uM doxorubicin) is 10.3% (inactive). For the same compound, the inhibition in test [4] is -1.97% (inactive); in test [5], 17.9% (inactive).
With `CC(=O)c1c(C)[nH]c(C(=O)NC2=NCCS2)c1C`, the viability in test [1] is 80.9% (inactive); in test [2] it was 99.8% (inactive); in test [3] (setting [6]) it was 76.5%; in test [3] (setting [7]), 99.8%. The differential viability (reversal) in test [3] (H69AR cells + 2 uM doxorubicin) was 23.3% (inactive). Further, the values for the inhibition in test [4] and in test [5] were -3.51% (inactive) and -5.4% (inactive), respectively.
Take `CCOC(=O)C1CCN(S(=O)(=O)c2cccc(-c3csc(C)n3)c2)CC1`: the viability is 101% (inactive) in test [1], 90.4% (inactive) in test [2], 84.5% in test [3] (setting [6]) and 90.4% in test [3] (setting [7]). Besides, the differential viability (reversal) in test [3] (H69AR cells + 2 uM doxorubicin) is 5.91% (inactive). The values for the inhibition in test [4] and in test [5] were -5.2% (inactive) and 3.81% (inactive), respectively.
`O=C(c1cc(-c2cccc(O)c2)on1)N1CCN(C(c2ccccc2)c2ccccc2)CC1`: the viability was 98.8% (inactive) in test [1], 26.8% (active) in test [2], 22.4% in test [3] (setting [6]) and 26.8% in test [3] (setting [7]). Further, the differential viability (reversal) in test [3] (H69AR cells + 2 uM doxorubicin) was 4.38% (inactive). Besides, the inhibition in test [4] was 0.26% (inactive); in test [5] it was -3.5% (inactive).
Turning to `CC1(C)CC(=O)C2=C(C1)N(Cc1ccco1)C(=O)C2(NC(=O)C1CCCCC1)C(F)(F)F` (stereo not given), the viability in test [1] is 88% (inactive); in test [2] it was 92.1% (inactive); in test [3] (setting [6]), 81.3%; in test [3] (setting [7]) it was 92.1%. In test [3] (H69AR cells + 2 uM doxorubicin), the differential viability (reversal) was 10.7% (inactive). Besides, the inhibition in test [4] is -4.47% (inactive); in test [5], 5.56% (inactive).
As to `Cc1cccc(-n2c(N)c(C(=O)N3CCN(C)CC3)sc2=S)c1`, the viability in test [1] was 101% (inactive); in test [2] it was 92.2% (inactive); in test [3] (setting [6]), 84.2%; in test [3] (setting [7]) it was 92.2%. In test [3] (H69AR cells + 2 uM doxorubicin), the differential viability (reversal) is 8.09% (inactive). Besides, the inhibition in test [4] is -0.39% (inactive); in test [5], -7.3% (inactive).
In the case of `N#Cc1cnc(SCC(=O)c2ccccc2)nc1N`, the viability was 95.5% (inactive) in test [1], 93.1% (inactive) in test [2], 76.9% in test [3] (setting [6]) and 93.1% in test [3] (setting [7]). Besides, the differential viability (reversal) in test [3] (H69AR cells + 2 uM doxorubicin) is 16.2% (inactive). The inhibition was -6.93% (inactive) in test [4] and 7.3% (inactive) in test [5].
For the compound `Cc1nc(SCC(=O)CC(=O)OC(C)C)c(C#N)c(C)c1C`, the viability in test [1] is 99.8% (inactive); in test [2] it was 95% (inactive); in test [3] (setting [6]) it was 88.7%; in test [3] (setting [7]), 95%. Moreover, the differential viability (reversal) in test [3] (H69AR cells + 2 uM doxorubicin) is 6.36% (inactive). Also, the values for the inhibition in test [4] and in test [5] were -2.8% (inactive) and 3.33% (inactive), respectively.
`C=C(C)COc1ccc(-c2n[nH]c(C)c2-c2ccccc2)c(O)c1`: the viability in test [1] is 2.96% (active); in test [2] it was 21.1% (active); in test [3] (setting [6]), 13.2%; in test [3] (setting [7]), 21.1%. In addition, the differential viability (reversal) in test [3] (H69AR cells + 2 uM doxorubicin) is 7.88% (inactive). The inhibition is -1.69% (inactive) in test [4] and 9% (inactive) in test [5].
Regarding `CC(=O)Nc1ccc(S(=O)(=O)N(CC(=O)O)Cc2ccccc2)cc1`, the viability in test [1] was 93.7% (inactive); in test [2] it was 97.7% (inactive); in test [3] (setting [6]), 104%; in test [3] (setting [7]), 97.7%. In addition, the differential viability (reversal) in test [3] (H69AR cells + 2 uM doxorubicin) was -6.14% (inactive). The figures for the inhibition in test [4] and in test [5] were -2.47% (inactive) and 7.14% (inactive), respectively.
As to `Cc1cccc2cc(C(c3nnnn3C(C)(C)C)N3CCN(C(=O)c4ccco4)CC3)c(=O)[nH]c12` (stereo not given), the viability in test [1] was 86.4% (inactive); in test [2] it was 79.3% (inactive); in test [3] (setting [6]), 83%; in test [3] (setting [7]), 79.3%. Further, the differential viability (reversal) in test [3] (H69AR cells + 2 uM doxorubicin) is -3.69% (inactive). The inhibition in test [4] is -6.32% (inactive); in test [5], 0% (inactive).
As to `O=C(CSc1nc(C2CCCCC2)n(-c2ccccc2)n1)NCCN1C(=O)CSC1=O`, the viability was 103% (inactive) in test [1], 98.8% (inactive) in test [2], 103% in test [3] (setting [6]) and 98.8% in test [3] (setting [7]). For the same compound, the differential viability (reversal) in test [3] (H69AR cells + 2 uM doxorubicin) is -4.29% (inactive). The results for the inhibition in test [4] and in test [5] were -5.84% (inactive) and 1.27% (inactive), respectively.
Consider `O=C(CC1CCCCC1)NCc1ccccn1`, for which the viability in test [1] was 92.2% (inactive); in test [2], 95.8% (inactive); in test [3] (setting [6]), 82.9%; in test [3] (setting [7]) it was 95.8%. Moreover, the differential viability (reversal) in test [3] (H69AR cells + 2 uM doxorubicin) is 12.9% (inactive). Also, the inhibition was -3.42% (inactive) in test [4] and -6.67% (inactive) in test [5].
